Assays:
[1] = Nitric oxide scavenging activity by naphthylethylenediamine dihydrochloride based Griesse-Ilosavay method
Summary of the method: (§1)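 Modified Griess-Ilosavay assay. Test sample in DMSO was mixed with potassium phosphate buffer (10 mM, pH 7.4) and sodium nitroprusside (10 mM stock), then incubated at 25 °C for 150 min to form nitrite. Sulphanilic acid reagent (0.33%) and N-(1-naphthyl)ethylenediamine dihydrochloride (0.1% w/v) were added, and the mixture stood 1–2 min. Absorbance was read at 546 nm against a blank. Ascorbic acid was the positive control and DMSO the blank. IC50 was obtained by […].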

[2] = Nitric oxide scavenging activity by naphthylethylenediamine dihydrochloride based Griesse-Ilosavay method relative to ascorbic acid; summary of the method: as §1

Structure (SMILES)	IC50 [1] [µM]	Ratio IC50 [2]
Cn1c(O)c(C(c2ccc3ccccc3c2)c2c(O)n(C)c(=O)n(C)c2=O)c(=O)n(C)c1=O	79.1	
Cn1c(O)c(C(C2=C(O)CC(C)(C)CC2=O)c2ccc([N+](=O)[O-])cc2)c(=O)n(C)c1=O (centres undefined)	466	
Cc1ccc(C(c2c(O)[nH]c(=O)[nH]c2=O)c2c(O)[nH]c(=O)[nH]c2=O)cc1	377	
Cn1c(O)c(C(C2=C(O)CC(C)(C)CC2=O)c2ccc(Cl)cc2Cl)c(=O)n(C)c1=O (centres undefined)	175	500
CC1(C)CC(=O)C(C(C2=C(O)CC(C)(C)CC2=O)c2ccc([N+](=O)[O-])cc2)=C(O)C1	281	
Cn1c(O)c(C(c2cccc(Br)c2)c2c(O)n(C)c(=O)n(C)c2=O)c(=O)n(C)c1=O	70.1	
Cn1c(O)c(C(C2=C(O)CC(C)(C)CC2=O)c2ccc(C=O)cc2)c(=O)n(C)c1=O (centres undefined)	380	
Cn1c(O)c(C(c2ccc(C=O)cc2)c2c(O)n(C)c(=O)n(C)c2=O)c(=O)n(C)c1=O	113	
O=C1O[C@H]([C@@H](O)CO)C(O)=C1O [ASCORBIC ACID]	618	
Cc1ccc(C(c2c(O)n(C)c(=O)n(C)c2=O)c2c(O)n(C)c(=O)n(C)c2=O)cc1	230	
Cn1c(O)c(C(c2ccc(Cl)cc2)c2c(O)n(C)c(=O)n(C)c2=O)c(=O)n(C)c1=O	75	
CC1(C)CC(=O)C(C(c2ccc(C=O)cc2)c2c(O)[nH]c(=O)[nH]c2=O)=C(O)C1 (centres undefined)	439	
Cc1cccc(C(c2c(O)n(C)c(=O)n(C)c2=O)c2c(O)n(C)c(=O)n(C)c2=O)c1	174	
O=c1[nH]c(O)c(C(c2ccc3ccccc3c2)c2c(O)[nH]c(=O)[nH]c2=O)c(=O)[nH]1	308	
O=Cc1ccc(C(c2c(O)[nH]c(=O)[nH]c2=O)c2c(O)[nH]c(=O)[nH]c2=O)cc1	330	
O=c1[nH]c(O)c(C(c2ccc(Cl)cc2)c2c(O)[nH]c(=O)[nH]c2=O)c(=O)[nH]1	304	
CC1(C)CC(=O)C(C(c2ccccc2)c2c(O)[nH]c(=O)[nH]c2=O)=C(O)C1 (centres undefined)	361	
COc1ccc(C(c2c(O)n(C)c(=O)n(C)c2=O)c2c(O)n(C)c(=O)n(C)c2=O)cc1	234	
Cn1c(O)c(C(C2=C(O)CC(C)(C)CC2=O)c2ccccc2)c(=O)n(C)c1=O (centres undefined)	290	
Cc1ccc(C(C2=C(O)CC(C)(C)CC2=O)c2c(O)[nH]c(=O)[nH]c2=O)cc1 (centres undefined)	432	
Cn1c(O)c(C(c2ccc([N+](=O)[O-])cc2)c2c(O)n(C)c(=O)n(C)c2=O)c(=O)n(C)c1=O	69	
Cn1c(O)c(C(c2ccc(O)cc2)c2c(O)n(C)c(=O)n(C)c2=O)c(=O)n(C)c1=O	310	
COc1ccc(C(c2c(O)[nH]c(=O)[nH]c2=O)c2c(O)[nH]c(=O)[nH]c2=O)cc1	206	
